Experimental data taken from ChEMBL document CHEMBL4261538, “Synthesis and molecular docking studies of xanthone attached amino acids as potential antimicrobial and anti-inflammatory agents” (Medchemcomm, 2017).
≈ marks a conversion by molar mass, not a printed value.

Legend:
Staphylococcus aureus [1] = assay: Antibacterial activity against Staphylococcus aureus at 25 ug/ml incubated for 24 hrs by agar well diffusion method; format: functional; conditions: read-out: DIZ
How it was run: (§1)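 Bacteria grown in nutrient broth at 37 °C for 24 h, then subcultured at room temperature. Compounds dissolved in DMSO at 5 mg mL⁻¹ and 5–20 µL added to 6 mm wells, giving 25, 50, 75, 100 µg per well. Gentamicin was the positive control and DMSO the negative control. Plates held at 37 °C for 24 h, then inhibition zone diameter (mm) measured. Values are means of three determinations.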

Staphylococcus aureus [2] = assay: Antibacterial activity against Staphylococcus aureus at 50 ug/ml incubated for 24 hrs by agar well diffusion method; format: functional; conditions: read-out: DIZ; how it was run: as §1
Staphylococcus aureus [3] = assay: Antibacterial activity against Staphylococcus aureus at 75 ug/ml incubated for 24 hrs by agar well diffusion method; format: functional; conditions: read-out: DIZ; how it was run: as §1
Staphylococcus aureus [4] = assay: Antibacterial activity against Staphylococcus aureus at 100 ug/ml incubated for 24 hrs by agar well diffusion method; format: functional; conditions: read-out: DIZ; how it was run: as §1
Bacillus subtilis [5] = assay: Antibacterial activity against Bacillus subtilis at 25 ug/ml incubated for 24 hrs by agar well diffusion method; format: functional; conditions: read-out: DIZ; how it was run: as §1
Bacillus subtilis [6] = assay: Antibacterial activity against Bacillus subtilis at 50 ug/ml incubated for 24 hrs by agar well diffusion method; format: functional; conditions: read-out: DIZ; how it was run: as §1
Bacillus subtilis [7] = assay: Antibacterial activity against Bacillus subtilis at 75 ug/ml incubated for 24 hrs by agar well diffusion method; format: functional; conditions: read-out: DIZ; how it was run: as §1
Bacillus subtilis [8] = assay: Antibacterial activity against Bacillus subtilis at 100 ug/ml incubated for 24 hrs by agar well diffusion method; format: functional; conditions: read-out: DIZ; how it was run: as §1
Escherichia coli [9] = assay: Antibacterial activity against Escherichia coli at 25 ug/ml incubated for 24 hrs by agar well diffusion method; format: functional; conditions: read-out: DIZ; how it was run: as §1
Escherichia coli [10] = assay: Antibacterial activity against Escherichia coli at 50 ug/ml incubated for 24 hrs by agar well diffusion method; format: functional; conditions: read-out: DIZ; how it was run: as §1
Escherichia coli [11] = assay: Antibacterial activity against Escherichia coli at 75 ug/ml incubated for 24 hrs by agar well diffusion method; format: functional; conditions: read-out: DIZ; how it was run: as §1
Escherichia coli [12] = assay: Antibacterial activity against Escherichia coli at 100 ug/ml incubated for 24 hrs by agar well diffusion method; format: functional; conditions: read-out: DIZ; how it was run: as §1
Klebsiella pneumoniae [13] = assay: Antibacterial activity against Klebsiella pneumoniae at 25 ug/ml incubated for 24 hrs by agar well diffusion method; format: functional; conditions: read-out: DIZ; how it was run: as §1
Klebsiella pneumoniae [14] = assay: Antibacterial activity against Klebsiella pneumoniae at 50 ug/ml incubated for 24 hrs by agar well diffusion method; format: functional; conditions: read-out: DIZ; how it was run: as §1
Klebsiella pneumoniae [15] = assay: Antibacterial activity against Klebsiella pneumoniae at 75 ug/ml incubated for 24 hrs by agar well diffusion method; format: functional; conditions: read-out: DIZ; how it was run: as §1
Klebsiella pneumoniae [16] = assay: Antibacterial activity against Klebsiella pneumoniae at 100 ug/ml incubated for 24 hrs by agar well diffusion method; format: functional; conditions: read-out: DIZ; how it was run: as §1
Aspergillus niger [17] = assay: Antifungal activity against Aspergillus niger at 25 ug/ml incubated for 48 hrs by agar well diffusion method; format: functional; conditions: read-out: DIZ
How it was run: (§2)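 Compounds dissolved in DMSO at 5 mg mL⁻¹ and 5–20 µL added to 6 mm wells, giving 25, 50, 75, 100 µg per well. Bavistin was the positive control and DMSO the negative control. Plates incubated at 28 °C for 48 h, then inhibition zone diameter (mm) measured. Values are means of three determinations.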

Aspergillus niger [18] = assay: Antifungal activity against Aspergillus niger at 50 ug/ml incubated for 48 hrs by agar well diffusion method; format: functional; conditions: read-out: DIZ; how it was run: as §2
Aspergillus niger [19] = assay: Antifungal activity against Aspergillus niger at 75 ug/ml incubated for 48 hrs by agar well diffusion method; format: functional; conditions: read-out: DIZ; how it was run: as §2
Aspergillus niger [20] = assay: Antifungal activity against Aspergillus niger at 100 ug/ml incubated for 48 hrs by agar well diffusion method; format: functional; conditions: read-out: DIZ; how it was run: as §2
Candida albicans [21] = assay: Antifungal activity against Candida albicans at 25 ug/ml incubated for 48 hrs by agar well diffusion method; format: functional; conditions: read-out: DIZ; how it was run: as §2
Candida albicans [22] = assay: Antifungal activity against Candida albicans at 50 ug/ml incubated for 48 hrs by agar well diffusion method; format: functional; conditions: read-out: DIZ; how it was run: as §2
Candida albicans [23] = assay: Antifungal activity against Candida albicans at 75 ug/ml incubated for 48 hrs by agar well diffusion method; format: functional; conditions: read-out: DIZ; how it was run: as §2
Candida albicans [24] = assay: Antifungal activity against Candida albicans at 100 ug/ml incubated for 48 hrs by agar well diffusion method; format: functional; conditions: read-out: DIZ; how it was run: as §2
Fusarium oxysporum [25] = assay: Antifungal activity against Fusarium oxysporum at 25 ug/ml incubated for 48 hrs by agar well diffusion method; format: functional; conditions: read-out: DIZ; how it was run: as §2
Fusarium oxysporum [26] = assay: Antifungal activity against Fusarium oxysporum at 50 ug/ml incubated for 48 hrs by agar well diffusion method; format: functional; conditions: read-out: DIZ; how it was run: as §2
Fusarium oxysporum [27] = assay: Antifungal activity against Fusarium oxysporum at 75 ug/ml incubated for 48 hrs by agar well diffusion method; format: functional; conditions: read-out: DIZ; how it was run: as §2
Fusarium oxysporum [28] = assay: Antifungal activity against Fusarium oxysporum at 100 ug/ml incubated for 48 hrs by agar well diffusion method; format: functional; conditions: read-out: DIZ; how it was run: as §2
Staphylococcus aureus [29] = assay: Antibacterial activity against Staphylococcus aureus incubated for 24 hrs by microdilution method; format: functional
Bacillus subtilis [30] = assay: Antibacterial activity against Bacillus subtilis incubated for 24 hrs by microdilution method; format: functional
Escherichia coli [31] = assay: Antibacterial activity against Escherichia coli incubated for 24 hrs by microdilution method; format: functional
Klebsiella pneumoniae [32] = assay: Antibacterial activity against Klebsiella pneumoniae incubated for 24 hrs by microdilution method; format: functional
Aspergillus niger [33] = assay: Antifungal activity against Aspergillus niger incubated for 48 to 72 hrs by microdilution method; format: functional
How it was run: (§3)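 Sabouraud agar plates inoculated with fungal suspension at 10⁵ CFU mL⁻¹ plus serially diluted compounds and bavistin reference, both in DMSO. Incubated at 25 °C for 48–72 h. MIC is the lowest concentration completely inhibiting growth. Values are means of three determinations.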

Candida albicans [34] = assay: Antifungal activity against Candida albicans incubated for 48 to 72 hrs by microdilution method; format: functional; how it was run: as §3
Fusarium oxysporum [35] = assay: Antifungal activity against Fusarium oxysporum incubated for 48 to 72 hrs by microdilution method; format: functional; how it was run: as §3
Staphylococcus aureus [36] = assay: Induction of cell membrane damage in Staphylococcus aureus assessed as cell content leakage at MIC by spectrophotometric method; format: functional, organism-based; conditions: TDE = time-dependent effect
How it was run: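 Log-phase S. aureus inoculated into 0.1% sterile peptone water, with an untreated control, and held at 37 °C for 0, 30, 60 and 120 min. 1 mL of broth centrifuged and supernatant OD read at 260 nm to measure released DNA. Run in triplicate, repeated three times.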

Erythrocyte = assay: Anti-inflammatory activity in human RBC assessed as inhibition of hypotonic solution-induced hemolysis after 10 mins by spectrophotometric method; format: functional, cell-based
How it was run: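 Human blood (heparinized) washed with 0.9% saline, packed cells made into a 40% v/v stock in isotonic phosphate buffer (154 mM NaCl, 10 mM sodium phosphate, pH 7.4). Stock RBC mixed with hypotonic buffer (50 mM NaCl, 10 mM phosphate, pH 7.4) plus sample at 20–100 µg mL⁻¹.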

In the case of `CC(C)(C)OC(=O)N[C@@H](Cc1ccccc1)C(=O)Oc1ccc2c(=O)c3ccccc3oc2c1`, the zone of inhibition at 25 µg/mL (Staphylococcus aureus [1]) is reported as 18 mm, the zone of inhibition at 50 µg/mL (Staphylococcus aureus [2]) is reported as 25 mm and the zone of inhibition at 75 µg/mL (Staphylococcus aureus [3]) is reported as 31 mm. For the same molecule, the zone of inhibition at 100 µg/mL (Staphylococcus aureus [4]) was 34 mm, the zone of inhibition at 25 µg/mL (Bacillus subtilis [5]) was 17 mm and the zone of inhibition at 50 µg/mL (Bacillus subtilis [6]) was 26 mm. For the same molecule, the zone of inhibition at 75 µg/mL (Bacillus subtilis [7]) was 33 mm, the zone of inhibition at 100 µg/mL (Bacillus subtilis [8]) was 36 mm and the zone of inhibition at 25 µg/mL (Escherichia coli [9]) was 16 mm. The zone of inhibition at 50 µg/mL (Escherichia coli [10]) was 25 mm, the zone of inhibition at 75 µg/mL (Escherichia coli [11]) was 32 mm and the zone of inhibition at 100 µg/mL (Escherichia coli [12]) was 34 mm. For the same molecule, the zone of inhibition at 25 µg/mL (Klebsiella pneumoniae [13]) was 20 mm, the zone of inhibition at 50 µg/mL (Klebsiella pneumoniae [14]) was 27 mm and the zone of inhibition at 75 µg/mL (Klebsiella pneumoniae [15]) was 33 mm. It also gave a zone of inhibition at 100 µg/mL (Klebsiella pneumoniae [16]) of 37 mm, a zone of inhibition at 25 µg/mL (Aspergillus niger [17]) of 17 mm and a zone of inhibition at 50 µg/mL (Aspergillus niger [18]) of 28 mm. The zone of inhibition at 75 µg/mL (Aspergillus niger [19]) was 35 mm, the zone of inhibition at 100 µg/mL (Aspergillus niger [20]) was 40 mm and the zone of inhibition at 25 µg/mL (Candida albicans [21]) was 22 mm. For the same molecule, the zone of inhibition at 50 µg/mL (Candida albicans [22]) was 27 mm, the zone of inhibition at 75 µg/mL (Candida albicans [23]) was 32 mm and the zone of inhibition at 100 µg/mL (Candida albicans [24]) was 38 mm. It also gave a zone of inhibition at 25 µg/mL (Fusarium oxysporum [25]) of 14 mm, a zone of inhibition at 50 µg/mL (Fusarium oxysporum [26]) of 22 mm and a zone of inhibition at 75 µg/mL (Fusarium oxysporum [27]) of 27 mm. For the same molecule, the zone of inhibition at 100 µg/mL (Fusarium oxysporum [28]) was 32 mm, the MIC (Staphylococcus aureus [29]) was 25 µg/mL (≈ 54.4 µM) and the MIC (Bacillus subtilis [30]) was 26 µg/mL (≈ 56.6 µM). For the same molecule, the MIC (Escherichia coli [31]) was 22 µg/mL (≈ 47.9 µM), the MIC (Klebsiella pneumoniae [32]) was 26 µg/mL (≈ 56.6 µM) and the MIC (Aspergillus niger [33]) was 28 µg/mL (≈ 60.9 µM). For the same molecule, the MIC (Candida albicans [34]) was 30 µg/mL (≈ 65.3 µM), the MIC (Fusarium oxysporum [35]) was 27 µg/mL (≈ 58.8 µM) and the Activity (Staphylococcus aureus [36]) was “Tde”. The IC50 (Erythrocyte) was 38 µg/mL (≈ 82.7 µM).
